Results from ChEMBL document CHEMBL2424614, “A novel p-terphenyl derivative inducing cell-cycle arrest and apoptosis in MDA-MB-435 cells through topoisomerase inhibition” (Eur J Med Chem, 2013).
Active and inactive are the calls of the source. The calls are words filed in the database; no cut-off is given here.

Assays:
[1] = tested on: MDA-MB-435; assay: Induction of apoptosis in human MDA-MB-435 cells assessed as chromatin condensation at 0.25 to 1 uM by DAPI staining-based fluorscence microscopy; format: functional, cell-based
In short: (§1)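 Treated MDA-MB-435 cells washed in ice-cold PBS, fixed 20 min in 4% paraformaldehyde, stained 30 min at 37 °C with DAPI (50 µg/mL) containing 100 µg/mL RNase A. After PBS washes, examined by fluorescence microscopy (excitation 340 nm, emission 488 nm).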

[2] = tested on: MDA-MB-435; assay: Induction of apoptosis in human MDA-MB-435 cells assessed as morphological changes at 0.25 to 1 uM by DAPI staining-based fluorescence microscopy; format: functional, cell-based; in short: as §1
[3] = tested on: MDA-MB-435; assay: Cell cycle arrest in human MDA-MB-435 cells assessed as accumulation at S phase at 1 uM after 24 hrs by propidium iodide staining-based flow cytometry (reference value: 57.11%); format: functional
[4] = tested on: MDA-MB-435; assay: Cell cycle arrest in human MDA-MB-435 cells assessed as accumulation at sub-G1 phase at 1 uM after 24 hrs by propidium iodide staining-based flow cytometry (reference value: 0.79%); format: functional
[5] = molecular target: DNA topoisomerase 2-alpha (Homo sapiens) (UniProt P11388); assay: Induction of recombinant human DNA topoisomerase 2-alpha poisoning activity using pBR322 as substrate assessed as appearance of linear DNA at 100 uM after 30 mins by Agarose gel electrophoresis
In short: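 Same format as the Topo IIα inhibition assay: 0.5 µg supercoiled pBR322 with 1 unit recombinant human Topo IIα. Incubated 37 °C for 30 min, stopped with 10% SDS, then proteinase K (50 µg/mL) for 20 min. Run on 1% agarose gel containing ethidium bromide, 5 V/cm, 2 h, TAE. Linear and nicked open circular DNA positions scored. At least duplicate.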

[6] = tested on: MDA-MB-435; assay: Cell cycle arrest in human MDA-MB-435 cells at 0.25 to 1 uM after 24 hrs by propidium iodide staining-based flow cytometry in presence of N-acetylcysteine; format: functional

DNA topoisomerase 2-alpha (Homo sapiens), sequence (P11388 whole entry): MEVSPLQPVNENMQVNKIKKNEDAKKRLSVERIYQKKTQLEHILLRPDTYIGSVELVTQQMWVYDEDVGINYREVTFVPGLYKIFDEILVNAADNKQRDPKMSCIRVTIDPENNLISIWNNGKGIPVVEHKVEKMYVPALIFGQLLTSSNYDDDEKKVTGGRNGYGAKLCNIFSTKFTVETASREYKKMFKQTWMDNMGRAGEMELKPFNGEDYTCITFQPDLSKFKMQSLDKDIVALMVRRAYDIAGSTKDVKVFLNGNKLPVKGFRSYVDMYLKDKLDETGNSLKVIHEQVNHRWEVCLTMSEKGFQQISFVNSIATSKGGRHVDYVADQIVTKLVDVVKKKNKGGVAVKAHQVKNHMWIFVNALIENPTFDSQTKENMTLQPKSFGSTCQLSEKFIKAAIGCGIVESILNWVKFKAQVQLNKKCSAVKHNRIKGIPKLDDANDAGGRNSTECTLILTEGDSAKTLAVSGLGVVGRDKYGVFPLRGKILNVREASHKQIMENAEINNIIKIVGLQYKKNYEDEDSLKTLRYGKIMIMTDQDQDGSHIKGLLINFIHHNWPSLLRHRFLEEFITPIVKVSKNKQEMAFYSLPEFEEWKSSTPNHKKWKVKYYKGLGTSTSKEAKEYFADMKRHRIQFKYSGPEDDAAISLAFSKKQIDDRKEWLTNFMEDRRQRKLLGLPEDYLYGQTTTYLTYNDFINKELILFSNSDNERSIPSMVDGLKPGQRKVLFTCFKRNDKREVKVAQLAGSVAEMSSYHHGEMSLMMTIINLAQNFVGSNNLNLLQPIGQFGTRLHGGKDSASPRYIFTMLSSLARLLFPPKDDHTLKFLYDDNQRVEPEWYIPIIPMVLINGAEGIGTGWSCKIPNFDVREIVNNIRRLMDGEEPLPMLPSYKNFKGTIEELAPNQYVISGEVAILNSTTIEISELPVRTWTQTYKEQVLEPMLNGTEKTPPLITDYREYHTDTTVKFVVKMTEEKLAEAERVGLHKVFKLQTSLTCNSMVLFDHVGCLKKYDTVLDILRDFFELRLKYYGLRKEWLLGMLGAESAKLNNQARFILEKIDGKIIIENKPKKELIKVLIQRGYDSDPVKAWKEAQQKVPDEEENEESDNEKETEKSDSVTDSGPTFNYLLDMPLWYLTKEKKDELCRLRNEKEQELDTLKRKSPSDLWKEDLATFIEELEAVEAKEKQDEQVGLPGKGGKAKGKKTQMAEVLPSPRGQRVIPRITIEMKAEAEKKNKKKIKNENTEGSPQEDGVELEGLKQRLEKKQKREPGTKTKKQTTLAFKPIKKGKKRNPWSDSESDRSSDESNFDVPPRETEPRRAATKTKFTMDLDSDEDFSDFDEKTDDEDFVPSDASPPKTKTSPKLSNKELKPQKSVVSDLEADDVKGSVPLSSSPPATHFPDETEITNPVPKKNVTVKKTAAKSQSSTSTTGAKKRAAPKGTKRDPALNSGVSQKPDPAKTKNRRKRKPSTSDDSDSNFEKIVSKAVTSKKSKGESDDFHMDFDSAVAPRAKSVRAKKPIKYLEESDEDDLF

For `Oc1ccc(-c2ccc(-c3ccc(O)c(O)c3)cc2)cc1`, the Activity [1] was “Active”, the Activity [2] was “Active” and the Activity [3] was 12.58%. The Activity [4] was 10.5%, the Activity [5] was “inactive” and the Activity [6] was “Active”.
